ChEMBL document CHEMBL1777774, “A novel, broad-spectrum antitumor compound containing the 1-hydroxycyclohexa-2,5-dien-4-one group: the disclosure of a new antitumor pharmacophore in protoapigenone 1” (Bioorg Med Chem Lett, 2011)

Assays:
MCF7 = assay: Antitumor activity against human MCF7 cells assessed as cell proliferation after 24 hrs by MTT assay; type: functional, cell-based; settings: MCF7, 24 h
How it was run: (§1)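 Cells seeded at 2000 per well in 96-well plates and allowed to adhere. Compounds in DMSO, diluted in culture medium, added at 0.1–100 μM (eight wells per concentration) for 24 h. DMSO vehicle control. MTT 0.5 mg/mL (in PBS) for 4 h, then medium removed and DMSO added, absorbance read at 570 nm. IC50 from concentration vs percent absorbance plot. Mean ± SD, n = 4.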

MDA-MB-231 = assay: Antitumor activity against human MDA-MB-231 cells assessed as cell proliferation after 24 hrs by MTT assay; type: functional, cell-based; settings: MDA-MB-231, 24 h; how it was run: as §1
SK-OV-3 = assay: Antitumor activity against human SKOV3 cells assessed as cell proliferation after 24 hrs by MTT assay; type: functional, cell-based; settings: SK-OV-3, 24 h; how it was run: as §1
PC-3 = assay: Antitumor activity against human PC3 cells assessed as cell proliferation after 24 hrs by MTT assay; type: functional, cell-based; settings: PC-3, 24 h; how it was run: as §1
HepG2 = assay: Antitumor activity against human HepG2 cells assessed as cell proliferation after 24 hrs by MTT assay; type: functional, cell-based; settings: HepG2, 24 h; how it was run: as §1
PANC-1 = assay: Antitumor activity against human PANC1 cells assessed as cell proliferation after 24 hrs by MTT assay; type: functional, cell-based; settings: PANC-1, 24 h; how it was run: as §1
RPMI-8226 = assay: Antitumor activity against human RPMI8226 cells assessed as cell proliferation after 24 hrs by MTT assay; type: functional, cell-based; settings: RPMI-8226, 24 h; how it was run: as §1
U-266 = assay: Antitumor activity against human U266 cells assessed as cell proliferation after 24 hrs by MTT assay; type: functional, cell-based; settings: U-266, 24 h; how it was run: as §1
HEK293 = assay: Cytotoxicity against human HEK293 cells assessed as cell proliferation after 24 hrs by MTT assay; type: cell-based; settings: HEK293, 24 h; how it was run: as §1
PBMC = assay: Cytotoxicity against human PBMC assessed as cell proliferation after 24 hrs by MTT assay; type: cell-based; how it was run: as §1
H22 = assay: Antitumor activity against mouse H22 tumor-nearing ICR mouse assessed as inhibition of tumor growth at 10 mg/kg, ip for 7 days measured on day 9; type: functional; settings: route intraperitoneal
How it was run: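 ICR mice given H22 ascites cells from serial passage, 0.2 ml of 1×10^7 cells/ml injected subcutaneously into right flank, 10 mice per group. From day 2, 10 mg/kg/day ip in 10% ethanol (10 ml/kg) for 7 days. Cyclophosphamide 10 mg/kg as reference, vehicle-treated tumor model group. Killed day 9, tumors weighed. Inhibition = (model − treated tumor weight)/model weight × 100%.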

Mus musculus [1] = assay: Toxicity in […] H22 tumor-nearing ICR mouse assessed as white blood cell count at 10 mg/kg, ip for 7 days measured on day 9 relative to control; type: organism-based; set-up: dose 10 mg/kg, route intraperitoneal; settings: in vivo, 168 h
How it was run: (§2)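 H22-bearing ICR mice (10 per group, plus a saline-injected normal group) dosed ip at 10 mg/kg/day in 10% ethanol for 7 days from day 2. Vehicle given to controls. On day 9 blood was taken for WBC count, and body weight, thymus and spleen were weighed. Thymus or spleen index = organ weight (mg)/body weight (g).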

Mus musculus [2] = assay: Toxicity in […] H22 tumor-nearing ICR mouse assessed as thymus index at 10 mg/kg, ip for 7 days measured on day 9 relative to control; type: organism-based; set-up: dose 10 mg/kg, route intraperitoneal; settings: in vivo, 168 h; how it was run: as §2
Mus musculus [3] = assay: Toxicity in […] H22 tumor-nearing ICR mouse assessed as spleen index at 10 mg/kg, ip for 7 days measured on day 9 relative to control; type: organism-based; set-up: dose 10 mg/kg, route intraperitoneal; settings: in vivo, 168 h; how it was run: as §2
Mus musculus [4] = assay: Toxicity in […] H22 tumor-nearing ICR mouse assessed as body weight at 10 mg/kg, ip for 7 days measured on day 9 relative to control; type: organism-based; set-up: dose 10 mg/kg, route intraperitoneal; settings: in vivo, 168 h; how it was run: as §2
Mus musculus [5] = assay: Toxicity in […] H22 tumor-nearing ICR mouse assessed as decrease in total nucleated bone marrow cells at 10 mg/kg, ip for 7 days measured on day 9; type: organism-based; set-up: dose 10 mg/kg, route intraperitoneal; scale not given: the % may be the effect or the level left; settings: in vivo, 168 h
How it was run: (§3)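 H22-bearing ICR mice dosed ip 10 mg/kg/day in 10% ethanol for 7 days from day 2, with vehicle controls. Killed day 9 and femoral marrow flushed. Nucleated cells counted with a Coulter Counter. Granulocytic and erythroid cells per femur counted on May-Grünwald-Giemsa-stained marrow smears.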

Mus musculus [6] = assay: Toxicity in […] H22 tumor-nearing ICR mouse assessed as decrease in ratio of granulocytic and erythroid cell system at 10 mg/kg, ip for 7 days measured on day 9; type: organism-based, Erythrocyte; set-up: dose 10 mg/kg, route intraperitoneal; scale not given: the % may be the effect or the level left; settings: in vivo, 168 h; how it was run: as §3

Row | IC50 (MCF7) [µM] | IC50 (MDA-MB-231) [µM] | IC50 (SK-OV-3) [µM] | IC50 (PC-3) [µM] | IC50 (HepG2) [µM] | IC50 (PANC-1) [µM] | IC50 (RPMI-8226) [µM] | SMILES | IC50 (U-266) [µM] | IC50 (HEK293) [µM] | IC50 (PBMC) [µM] | inhibition in vivo at 10 mg/kg (H22) [%] | Activity (Mus musculus [1]) | Activity (Mus musculus [2]) | Activity (Mus musculus [3]) | Activity (Mus musculus [4]) | Activity (Mus musculus [5]) | Activity (Mus musculus [6])
1 | 0.71 | 0.38 | 0.64 | 3.43 | 1.76 | 3.08 | 13.5 | O=C1C=CC(O)(c2cc(=O)cco2)C=C1 | 9.44 | 30 | 49.3 | 34.1 | Non-toxic | Non-toxic | Non-toxic | Non-toxic | Non-toxic | Non-toxic
2 |  |  |  |  |  |  |  | O=P1(N(CCCl)CCCl)NCCCO1 (stereo not given) [CYCLOPHOSPHAMIDE ANHYDROUS] |  |  |  | 41.7 |  |  |  |  |  | 
3 | 5.5 | 1.7 | 0.71 | 6.13 | 7.77 | 22.1 | 3.93 | O=C1C=CC(O)(c2cc(=O)c3c(O)cc(O)cc3o2)C=C1 [PROTOAPIGENONE] | 7.66 | 6.79 | 8.11 | < 5 | Non-toxic | Non-toxic | Non-toxic | Non-toxic | 51.52% | 36.9%
